Laboratory results reported in ChEMBL document CHEMBL1126069, “Synthesis of high affinity fluorine-substituted ligands for the androgen receptor. Potential agents for imaging prostatic cancer by positron emission tomography” (J Med Chem, 1992).

How the values were obtained:
[1] = target: T1, Progesterone receptor (Rattus norvegicus) (UniProt Q63449); experiment: Displacement of [3H]R5020 from rat progesterone receptor(PgR)
T1 sequence (whole entry): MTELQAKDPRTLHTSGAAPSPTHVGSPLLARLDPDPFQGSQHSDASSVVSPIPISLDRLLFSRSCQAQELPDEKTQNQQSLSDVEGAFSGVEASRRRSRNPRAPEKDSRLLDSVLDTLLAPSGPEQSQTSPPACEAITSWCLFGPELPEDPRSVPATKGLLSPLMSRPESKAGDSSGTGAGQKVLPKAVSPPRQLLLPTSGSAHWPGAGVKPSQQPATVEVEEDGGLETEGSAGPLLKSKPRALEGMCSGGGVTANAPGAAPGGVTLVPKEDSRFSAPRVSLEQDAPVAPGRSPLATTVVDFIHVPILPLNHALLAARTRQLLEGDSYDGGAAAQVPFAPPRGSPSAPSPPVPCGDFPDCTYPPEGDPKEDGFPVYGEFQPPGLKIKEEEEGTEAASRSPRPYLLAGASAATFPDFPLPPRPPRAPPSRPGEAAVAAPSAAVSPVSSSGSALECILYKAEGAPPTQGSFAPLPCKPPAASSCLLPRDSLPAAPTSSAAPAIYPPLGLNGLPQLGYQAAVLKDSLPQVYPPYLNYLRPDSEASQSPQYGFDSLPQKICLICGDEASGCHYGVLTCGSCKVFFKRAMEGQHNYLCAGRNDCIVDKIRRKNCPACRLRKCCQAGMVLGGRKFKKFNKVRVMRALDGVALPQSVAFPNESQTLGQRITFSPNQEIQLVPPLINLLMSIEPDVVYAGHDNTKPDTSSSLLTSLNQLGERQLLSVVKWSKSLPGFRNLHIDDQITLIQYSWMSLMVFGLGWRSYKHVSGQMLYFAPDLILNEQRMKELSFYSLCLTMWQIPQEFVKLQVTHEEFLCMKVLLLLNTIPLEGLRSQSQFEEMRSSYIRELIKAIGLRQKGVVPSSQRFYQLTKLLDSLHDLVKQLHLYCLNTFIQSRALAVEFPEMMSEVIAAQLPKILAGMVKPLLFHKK
Procedure, shortened: (§1)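 Competitive radiometric binding assay giving relative binding affinities. The reference standards were R5020 for rat PgR, aldosterone for rat MR and estradiol for human SBP.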

Rattus norvegicus [2] = species on record: Rattus norvegicus; experiment: Relative affinity for rat androgen receptor(AR) and mineralocorticoid receptor(MR)
Procedure, shortened: (§2)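 Each ratio is AR relative binding affinity divided by the RBA for PgR, MR or SBP. The AR source was ventral prostate cytosol from mature male Holtzman rats orchidectomized 24 h before. Cytosol was preincubated with triamcinolone acetonide to block PgR and corticosteroid receptors. [3H]R1881 served as tracer, incubated 18 h at 0 °C. Free ligand was removed with dextran-coated charcoal, 15 min at 0 °C. AR RBA is on a percent scale versus R1881.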

Rattus norvegicus [3] = species on record: Rattus norvegicus; experiment: Relative affinity for rat androgen receptor(AR) and progesterone receptor(PgR); procedure, shortened: as §2
[4] = target: T2, Sex hormone-binding globulin (Homo sapiens) (UniProt P04278); experiment: Displacement of [3H]estradiol from human Sex steroid binding protein (SBP); procedure, shortened: as §1
T2 sequence (whole entry): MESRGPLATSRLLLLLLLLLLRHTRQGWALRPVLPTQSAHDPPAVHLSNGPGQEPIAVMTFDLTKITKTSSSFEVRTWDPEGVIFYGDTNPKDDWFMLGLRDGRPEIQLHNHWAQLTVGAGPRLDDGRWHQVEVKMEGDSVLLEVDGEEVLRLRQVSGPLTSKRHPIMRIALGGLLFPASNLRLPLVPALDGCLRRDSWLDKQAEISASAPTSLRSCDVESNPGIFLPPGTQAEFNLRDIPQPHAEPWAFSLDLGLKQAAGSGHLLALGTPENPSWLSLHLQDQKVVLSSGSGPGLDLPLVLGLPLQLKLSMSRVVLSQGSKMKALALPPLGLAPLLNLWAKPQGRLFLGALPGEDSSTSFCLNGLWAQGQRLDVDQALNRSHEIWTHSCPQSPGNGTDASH

[5] = Relative affinity for rat androgen receptor(AR) and human Sex steroid binding protein (SBP); procedure, shortened: as §2
[6] = target: T3, Mineralocorticoid receptor (Rattus norvegicus) (UniProt P22199); experiment: Displacement of [3H]aldosterone from rat Mineralocorticoid receptor; procedure, shortened: as §1
T3 sequence (whole entry): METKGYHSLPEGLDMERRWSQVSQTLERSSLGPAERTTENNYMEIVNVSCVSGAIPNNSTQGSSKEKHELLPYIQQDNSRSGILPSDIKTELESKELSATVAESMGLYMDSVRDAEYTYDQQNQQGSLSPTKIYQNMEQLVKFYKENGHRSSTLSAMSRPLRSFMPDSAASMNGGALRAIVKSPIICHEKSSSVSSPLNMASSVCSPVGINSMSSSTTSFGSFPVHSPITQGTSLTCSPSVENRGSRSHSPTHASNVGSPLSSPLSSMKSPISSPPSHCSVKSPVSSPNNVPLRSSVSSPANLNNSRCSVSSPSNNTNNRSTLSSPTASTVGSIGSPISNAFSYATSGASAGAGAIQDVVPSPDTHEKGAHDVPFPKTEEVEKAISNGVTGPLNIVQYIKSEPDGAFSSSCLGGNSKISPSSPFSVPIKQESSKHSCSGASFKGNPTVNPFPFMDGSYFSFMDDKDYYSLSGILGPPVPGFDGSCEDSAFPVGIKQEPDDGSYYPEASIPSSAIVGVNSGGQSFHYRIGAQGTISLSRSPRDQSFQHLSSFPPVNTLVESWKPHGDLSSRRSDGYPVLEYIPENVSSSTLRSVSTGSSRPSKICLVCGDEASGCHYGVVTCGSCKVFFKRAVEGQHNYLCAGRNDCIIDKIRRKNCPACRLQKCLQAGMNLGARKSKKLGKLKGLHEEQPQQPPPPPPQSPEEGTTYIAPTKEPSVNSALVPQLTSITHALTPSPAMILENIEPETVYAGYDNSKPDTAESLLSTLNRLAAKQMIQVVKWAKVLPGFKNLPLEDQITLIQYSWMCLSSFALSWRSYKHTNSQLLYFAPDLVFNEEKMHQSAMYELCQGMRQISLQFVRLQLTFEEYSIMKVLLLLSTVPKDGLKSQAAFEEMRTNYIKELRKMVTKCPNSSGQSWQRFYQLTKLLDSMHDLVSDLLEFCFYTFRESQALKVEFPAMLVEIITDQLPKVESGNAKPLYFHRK

SMILES | relative binding affinity (RBA) [1] | RBA ratio (Rattus norvegicus [2]) | RBA ratio (Rattus norvegicus [3]) | relative binding affinity (RBA) [4] | RBA ratio [5] | relative binding affinity (RBA) [6]
C[C@@H]1CC2=CC(=O)CC[C@@H]2C2CC[C@@]3(C)C(C[C@H](F)[C@]3(C)O)C21 (some centres not stated) | 3 | 385 | 10.3 | 1.3 | 23.7 | 0.08
C[C@@H]1CC2=CC(=O)CC[C@@H]2C2CC[C@@]3(C)C(CC[C@@H]3O)C21 (some centres not stated) | 3.7 | 210 | 42.1 | 28.7 | 5.4 | 0.74
C[C@]12CC[C@H]3[C@@H](CCC4=CC(=O)CC[C@@]43C)[C@@H]1CC[C@@H]2O | 0.09 |  |  | 417 |  | 4.19
C[C@@H]1CC2=CC(=O)CC[C@@H]2C2CC[C@@]3(C)C(C[C@H](F)[C@@H]3O)C21 (some centres not stated) | 1.6 | 730 | 23.4 | 3.75 | 9.7 | 0.05
C[C@@H]1CC2=CC(=O)CC[C@@H]2C2CC[C@@]3(C)C(C[C@@H](F)[C@]3(C)O)C21 (some centres not stated) | 14.4 | 101 | 2.6 | 3.1 | 12 | 0.37
C[C@]12CC[C@H]3[C@@H](CCC4CC(=O)CC[C@@]43C)[C@@H]1C[C@@H](F)[C@@H]2O (some centres not stated) | 0.07 | 75.5 | 56.1 | 228 | 0.02 | 0.05
C[C@]12C=CC3=C4CCC(=O)C=C4CCC3C1CC[C@@]2(O)CF (some centres not stated) | 10.5 | 4.2 | 1.8 | 2.2 | 8.5 | 4.5
C[C@@H]1CC2=CC(=O)CC[C@@H]2C2CC[C@@]3(C)C(CC[C@]3(C)O)C21 (some centres not stated) | 20.4 | 20.7 | 5.8 | 19 | 6.2 | 5.7
C[C@@H]1CC2=CC(=O)CC[C@@H]2C2CC[C@@]3(C)C(C[C@@H](F)[C@@H]3O)C21 (some centres not stated) | 5.7 | 104 | 3.8 | 4.01 | 5.5 | 0.21
C[C@]12CC[C@H]3[C@@H](CCC4CC(=O)CC[C@@]43C)[C@@H]1C[C@H](F)[C@@H]2O (some centres not stated) | 0.12 | 689 | 356 | 385 | 0.16 | 0.06
C[C@]1(O)CC[C@H]2[C@@H]3CCC4=CC(=O)CCC4=C3C=C[C@@]21C | 43.7 | 3.9 | 2.3 | 4 | 25 | 25.4
C[C@@H]1CC2=CC(=O)CC[C@@H]2C2CC[C@@]3(C)C(CC[C@@]3(O)CF)C21 (some centres not stated) | 10.3 | 61.9 | 5.2 | 3 | 17.7 | 0.86
C[C@]12CC[C@H]3[C@@H](CCC4=CC(=O)CC[C@@H]43)[C@@H]1CC[C@@H]2O | 3.1 |  |  | 29.9 |  | 2
